Assay outcomes from PubChem.
T cruzi repl: inhibitors of intracellular T. cruzi growth, primary screen, luminescence, NIH3T3 host cells. inhibition, % (concentration not given with the values). AID 1885, 2009. T. cruzi beta-gal in NIH3T3, 90 h. hit rate 1.4% among 300,000;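 active = mean inhibition across valid replicates above about 55%, limit read from the data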;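 note: signal also drops with host cell toxicity which is not excluded here; higher percent means less beta-gal luminescence so fewer parasites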
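Test system: β-gal T. cruzi (Tulahuen C4) inside NIH/3T3 cells / Quantity: 5,000 cells/well / Measured by: luminescence from GalScreen with 0.05% NP40, read after 60 min / Medium: DMEM plus 2% FBS / Measure: parasite load inhibition, % / Reagent: Tulahuen C4 trypomastigotes, 5000/well / Schedule: co-culture of at least 90 h after 3 h attachment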
CHT inh: inhibitors of human choline transporter CHT. High affinity choline transporter 1 (Homo sapiens), Q9GZV3. CHT-expressing cells, membrane potential dye, choline response; active compounds read low. B-score at 10 µM. hit rate 0.86% among 310,000. AID 488975, 2010;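 active = B-score over 3 SD under the library average, and starting fluorescence ratio not unusually high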;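 note: choline stimulus applied at its EC90 after an EC20 pre-addition; B-score computed on integrated fluorescence ratio after choline addition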
Target sequence (Q9GZV3 whole entry, looked up): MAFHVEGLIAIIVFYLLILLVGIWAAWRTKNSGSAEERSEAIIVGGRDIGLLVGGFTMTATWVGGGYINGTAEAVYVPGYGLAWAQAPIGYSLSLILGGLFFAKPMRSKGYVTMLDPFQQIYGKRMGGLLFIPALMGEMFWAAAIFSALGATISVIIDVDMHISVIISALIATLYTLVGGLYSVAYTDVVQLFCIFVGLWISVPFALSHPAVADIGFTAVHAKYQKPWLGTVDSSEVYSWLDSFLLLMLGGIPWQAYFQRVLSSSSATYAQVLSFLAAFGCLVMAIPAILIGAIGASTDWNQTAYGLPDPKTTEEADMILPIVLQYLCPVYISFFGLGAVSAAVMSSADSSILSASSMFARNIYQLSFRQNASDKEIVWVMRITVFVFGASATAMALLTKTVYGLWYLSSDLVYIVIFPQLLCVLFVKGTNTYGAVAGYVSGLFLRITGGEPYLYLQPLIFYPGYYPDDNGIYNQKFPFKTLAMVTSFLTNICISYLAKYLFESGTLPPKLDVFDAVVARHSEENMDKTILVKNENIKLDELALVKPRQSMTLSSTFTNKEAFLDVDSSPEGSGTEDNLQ
PolyA inhibitor: polyadenylation inhibitors in yeast reporter cells, primary screen, luminescence, S. cerevisiae | activity score, % at 12 µM | S. cerevisiae SKY197-pL101 polyadenylation reporter, beta-gal luminescence; efflux-impaired pdr1/pdr3 knockout yeast; score 100 = 6 SD above DMSO | hit rate 0.02% among 300,000;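 active = lowest replicate activity score at least 50, where 100 means six control SD above control mean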;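 note: yeast exposed to compound for 9 h at 30 °C; higher score means more reporter readthrough which indicates perturbed polyadenylation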
CHT allo act: CHT positive allosteric modulators, primary screen, cell-based, membrane potential dye, choline EC20; hit rate 0.49% among 310,000; High affinity choline transporter 1 (Homo sapiens), Q9GZV3; B-score at 10 µM; CHT-expressing cells; active compounds read high; LV-AA mutant CHT in HEK293 cells; AID 488977, 2010;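 active = initial fluorescence not abnormally high and integrated response B-score, plate-corrected, over 3 SD above library mean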
CHT block conf: CHT inhibitors, confirmation, cell-based, membrane potential dye, duplicate; shares compounds with CHT inh; CHT-expressing cells, choline membrane potential dye; LV-to-AA substituted CHT, HEK293 cells; CHT activity remaining % of control (active compounds read low), % at 10 µM; hit rate 70% among 2,400; AID 493221, 2011;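 active = choline transporter activity left, mean of duplicates at 10 µM, below buffer-only control mean minus 3 SD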;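 note: depolarization triggered by choline at its EC90 following an EC20 pre-addition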
HEK293 CHT ctr: membrane potential effects in parental HEK293, counter-screen for CHT inhibitor project, cell-based, membrane potential dye; choline response; active = decrease or increase beyond buffer ±3SD; AID 493222, 2011; hit rate 4% among 2,400; membrane potential ratio readout (active if shifted either direction beyond buffer ±3SD; no single direction) at 10 µM; shares compounds with CHT inh;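 note: parental cells lack the transporter so any hit is non-specific; ratio is peak minus trough fluorescence over baseline after EC90 choline challenge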
Each line names hits and unclear results; the compound was inactive in the other large screens (follow-up assays come after a bar, where shown). Sampled rows, rich in hits. Any-hit rate of the full collection: about 2.6%.

CCN(CC)CCn1c(NC(=O)c2ccc(C)cc2)nc2ccccc21	none
OCCn1nc(-c2ccccc2)cc1-c1ccccc1	CHT inh -9.34 | CHT block conf 25.9% | HEK293 CHT ctr inactive
CC(Oc1ccc(Cl)cc1Cl)C(=O)Nc1ccc(S(=O)(=O)Nc2cnc3ccccc3n2)cc1 (stereo not given)	CHT inh -9.87 | CHT block conf 46.2% | HEK293 CHT ctr inactive
Cc1ccc2nc(Nc3ccc(C)c(C)c3)c3nncn3c2c1	none
CN1C(=O)C(CC(=O)NCCc2ccccc2)N(NC(=O)c2ccc(Cl)cc2)C1=S (stereo not given)	CHT inh -12 | CHT block conf inactive | HEK293 CHT ctr inactive
COc1cc(CNCCc2ccccc2)cc(Cl)c1OCc1ccccc1	none
Cc1cc(NS(=O)(=O)c2ccc(NC(=O)/C=C/c3c(F)cccc3Cl)cc2)nc(C)n1	CHT inh -5.68 | CHT block conf 31.2% | HEK293 CHT ctr inactive
COc1ccc(S(=O)(=O)NCC(=O)NCc2cc(=O)n(C)c(=O)n2C)cc1	none
CCCCCCCC/C=C\CCCCCCCC(=O)O	none
CCCN1CCC(Oc2cccc(C(=O)NCCc3ccccc3)c2)CC1	CHT inh -11 | CHT block conf 6.5% | HEK293 CHT ctr inactive
Cc1ccc(C2CC2C(=O)NNC(=S)Nc2cccc(C)c2)cc1 (stereo not given)	none
O=C(CN1CCN(c2ccccn2)CC1)Nc1ccc([N+](=O)[O-])cc1C(=O)Nc1ccccc1F	none
CSCc1ccc(C(=O)NCC(c2cccs2)N2CCOCC2)cc1 (stereo not given)	none
CCc1nnc(NC(=O)CCC(=O)N2CCC(Cc3ccccc3)CC2)s1	none
O=C(c1ccc(S(=O)(=O)NCc2ccco2)cc1)N1CCN(Cc2ccc3c(c2)OCO3)CC1	none
Cc1nc2cc(-c3ccc(Br)cc3)[nH]n2c(=O)c1Cl	none
COc1cc(OC)c2c(-c3ccccc3)cc(=O)oc2c1C(CCN1CCCCC1)c1ccc(N(C)C)cc1 (stereo not given)	CHT inh -5.9 | CHT block conf 29% | HEK293 CHT ctr inactive
CCn1c(SCC(=O)N2CCCc3ccccc32)nc2ccccc2c1=O	CHT inh -6.1 | CHT block conf inactive | HEK293 CHT ctr inactive
Clc1c(-c2nnc3n2CCC3)sc2ccccc12	none
COc1cccc(CN2CCNC(=O)C2CC(=O)NCCn2nc(C)cc2C)c1OC (stereo not given)	none
COc1cc(C(=O)NC(=S)NNC(=O)[C@H]2C[C@@H]2c2ccccc2)cc(OC)c1OC	CHT inh -5.9 | CHT block conf 48% | HEK293 CHT ctr inactive
O=C(N=C1SC2CS(=O)(=O)CC2N1Cc1ccc(F)cc1)C1CCCO1 (stereo not given)	none
O=C(CSc1nnc(-c2ccc(O)cc2)n1Cc1ccco1)N1CCc2ccccc2C1	CHT inh -5.8 | CHT block conf inactive | HEK293 CHT ctr inactive
COc1ccc(NC(=S)NNC(=O)C2CC2c2ccc(C)cc2)cc1 (stereo not given)	none
CCCCCCSc1ccc([C@@H]2[C@@H]3C(=O)N(C)C(=O)[C@@H]3[C@]3(C(=O)OC)CCCCN23)cc1OC	PolyA inhibitor inconclusive
CN1CCN(CCOCCOc2ccc(Br)cc2Cl)CC1	CHT inh -6.7 | CHT block conf 56% | HEK293 CHT ctr inactive
O=C(NCc1ccc2c(c1)OCO2)c1ccc(COc2cc(Cl)ccc2Cl)o1	CHT inh -5.1 | CHT block conf inactive | HEK293 CHT ctr inactive
O=C(C1=C[C@@H](c2ccccc2)C[C@@H](OCCCCO)O1)N1CCOCC1	CHT inh -10 | CHT block conf inactive | HEK293 CHT ctr inactive
O=C1c2ccccc2-c2cccnc21	CHT inh -6.8 | CHT block conf 37% | HEK293 CHT ctr inactive
CC1CC(C)CN(C(=O)CCCNC(=O)c2ccc(Cl)cc2)C1 (stereo not given)	none
COc1ccc(S(=O)(=O)NCc2ccc(C(=O)NCCCN3CC(C)CC(C)C3)cc2)cc1 (stereo not given)	none
COc1ccc2nc(C)cc(SCC(=O)O)c2c1	none
O=C(CNC(=S)N(Cc1ccccc1)Cc1cccs1)NCc1ccc(F)cc1	none (no result: CHT inh, CHT allo act)
CN(C)CCNC(=O)C(=O)NCC(c1ccc2c(c1)OCO2)N1CCN(c2ccc(F)cc2)CC1 (stereo not given)	CHT inh -5.5 | CHT block conf 45% | HEK293 CHT ctr inactive
Cc1cc(/C=N/NC(=O)c2ccncc2)c(C)n1-c1ccccc1	CHT inh -6.8 | CHT block conf 30% | HEK293 CHT ctr inactive
Cc1cccc(NC(=O)/C(=C\c2ccco2)NC(=O)c2cccs2)c1	none
Cc1cccc(-n2cc(CN3CCN(Cc4nccn4C)CC3)c(-c3cccc(F)c3)n2)c1	CHT inh -9.7 | CHT block conf 20% | HEK293 CHT ctr inactive
Oc1ccc(/C=N/n2c(-c3ccccc3)n[nH]c2=S)cc1Br	CHT inh -6, PolyA inhibitor inconclusive | CHT block conf 54% | HEK293 CHT ctr inactive
COc1ccc(C(CCN2CCCCC2)c2c(OC)cc(OC)c3c(-c4ccccc4)cc(=O)oc23)cc1 (stereo not given)	CHT inh -7.1 | CHT block conf 38% | HEK293 CHT ctr inactive
Cc1ccc(S(=O)(=O)c2cc(C)cc(S(=O)(=O)Nc3ccc(C(=O)O)cc3)c2C)cc1	none
Cc1ccc(S(=O)(=O)NCc2ccccc2)cc1C(=O)N(C)Cc1ccc(F)cc1	none
CCc1ccc(-n2c(C)cc(/C=N/NC(=O)OC)c2C)cc1	CHT inh -8.6 | CHT block conf 62% | HEK293 CHT ctr inactive
CC(C)C[C@@H](CO)N1CCN(Cc2ccccc2)CCC1=O	none
COc1ccc2nc(SCC(=O)N(C)CC(=O)Nc3ccc(F)cc3)[nH]c2c1	none
Brc1csc(/C=N/Nc2nc3ccccc3s2)c1	none
CC(C)C(NC(=O)c1ccccc1Cl)C(=O)OCc1nc2scc(-c3ccccc3Cl)c2c(=O)[nH]1 (stereo not given)	CHT inh -5.1 | CHT block conf inactive | HEK293 CHT ctr inactive
